Shown are actives, neighbours in structure and some others; about 1.7% of the full set was active somewhere.
SUMO1 PPI mod: modulators of SUMO1 protein-protein interactions, primary screen, biochemical, uHTS. Small ubiquitin-related modifier 1 (Homo sapiens), P63165. SUMO1 binding to a labelled peptide, TR-FRET, 1 h. inhibition, % at 20 µM. hit rate 0.33% among 360,000; in the data active = inhibition above about 37%
Target sequence (P63165 whole entry, looked up): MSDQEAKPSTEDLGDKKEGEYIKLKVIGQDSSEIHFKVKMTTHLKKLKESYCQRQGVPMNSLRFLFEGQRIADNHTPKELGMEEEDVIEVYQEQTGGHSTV
LMPTP inh: LMPTP phosphatase inhibitors, primary screen, biochemical, fluorescence intensity, uHTS; recombinant LMPTP-A, OMFP fluorogenic substrate; inhibition, % at 20 µM; hit rate 0.22% among 360,000;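 active = compounds that cut the enzyme signal by at least half of the control window in the single-dose screen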;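 note: plate controls were DMSO wells with enzyme plus substrate for no effect and substrate without enzyme for full effect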
Target sequence (P24666 whole entry, looked up): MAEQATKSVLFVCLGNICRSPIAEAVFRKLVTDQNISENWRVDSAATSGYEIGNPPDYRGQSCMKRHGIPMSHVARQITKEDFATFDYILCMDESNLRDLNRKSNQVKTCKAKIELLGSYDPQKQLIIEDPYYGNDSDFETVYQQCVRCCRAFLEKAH
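Material: LMPTP-A; amount: 0.625 nM enzyme; doses: single 20 µM dose; times: reaction 50 min, room temperature, dark; technique: fluorescence intensity of OMFP turnover product; benchmarks: no-enzyme and uninhibited controls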
Pemphigus Ab inh: inhibitors of pemphigus antibody binding to DSG3, primary screen, biochemical, bead-based, flow cytometry, scFv-GFP; binding (percent of control), % at 10 µM; Desmoglein-3 (Homo sapiens), P32926; DSG3-coupled beads, scFv-anti-DSG3-GFP binding; hits give low values; hit rate 0.48% among 310,000;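 active = binding more than 3 SD below its plate's average and above zero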;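 note: hits lower antibody fragment binding to DSG3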
STEP inh: STEP phosphatase inhibitors, primary screen, biochemical, fluorescence intensity, uHTS; Tyrosine-protein phosphatase non-receptor type 5 (Homo sapiens), P54829; AID 588621, 2011; inhibition, % at 20 µM; recombinant STEP, OMFP fluorogenic substrate; hit rate 0.25% among 360,000;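 active = inhibition at 20 µM, scaled per plate between control wells, above about 37%, limit read from the data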;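 note: 0% = DMSO with enzyme and substrate and 100% = substrate only without enzyme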
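Material: STEP (striatal-enriched tyrosine phosphatase) enzyme, cell-free | Medium: 50 mM Bis-Tris pH 6.0 with 2.5 mM DTT and 0.005% Tween 20 | Read-out: Percent inhibition scaled to no-enzyme and uninhibited-enzyme controls, plate-pattern corrected | Signal: Fluorescence read at 480 nm ex / 540 nm em | Times: 20 min reaction, room temperature, in the dark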
Scp-1 inhibitor: Scp-1 phosphatase inhibitors, primary screen, biochemical, colorimetric, uHTS; AID 493091, 2011; Carboxy-terminal domain RNA polymerase II polypeptide A small phosphatase 1 (Homo …; inhibition, % at 20 µM; hit rate 0.88% among 340,000; Recombinant Scp1, phosphopeptide, malachite green phosphate absorbance;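 active = inhibition above about 50% at 20 µM, limit read from the data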;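 note: plate controls were DMSO wells with enzyme for no effect and wells lacking enzyme for full effect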
Target sequence (Q9GZU7 76-261 limits assumed): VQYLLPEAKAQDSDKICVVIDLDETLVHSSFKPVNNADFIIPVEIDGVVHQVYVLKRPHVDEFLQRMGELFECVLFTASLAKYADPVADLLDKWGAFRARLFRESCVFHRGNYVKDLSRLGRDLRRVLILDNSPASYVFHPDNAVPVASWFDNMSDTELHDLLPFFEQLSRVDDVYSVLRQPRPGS
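Times: enzyme reaction 45 min at room temperature, colour 5 min, stabilisation 30 min. Material: SCP-1 catalytic fragment, aa 76-261. Medium: Acidic Tris acetate buffer with magnesium and detergent. Signal: colorimetric free-phosphate detection, absorbance 630 nm. Read-out basis: % inhibition of SCP-1 phosphate liberation. Reagent: Phosphorylated 17-residue peptide substrate.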
Scp-1 conf: Scp-1 phosphatase inhibitors, retest, confirmation, biochemical, colorimetric, single concentration; shares compounds with Scp-1 inhibitor; recombinant SCP-1 catalytic domain, phosphate release, malachite green absorbance; AID 540281, 2011; inhibition, % at 20 µM; hit rate 61% among 2,500;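 note: plate controls were DMSO with enzyme for no effect and buffer wells lacking enzyme for full effect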
MG interference: colorimetric readout interference by compounds, confirmation, artefact control for Scp-1 inhibitor project, biochemical, single concentration; shares compounds with Scp-1 inhibitor; Colorimetric interference counterscreen, malachite green absorbance 630 nm; apparent inhibition (interference), % at 20 µM; 2,500 tested, under 10 active; AID 540313, 2011;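 note: compounds added after enzyme reaction finished so only phosphate colour detection is probed; plate controls were DMSO wells with completed Scp-1 reaction for no effect and substrate wells lacking enzyme for full effect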
Scp-1 Tm shift: Scp-1 binding by thermal shift, confirmation, orthogonal assay for Scp-1 inhibitor project, biophysical, differential scanning fluorimetry; shares compounds with Scp-1 inhibitor; thermal shift relative to vanadate control, % at 40 µM; Recombinant SCP1, Sypro Orange thermal shift Tm; hit rate 25% among 1,500;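 active = substances whose mean melting-temperature shift, as a percentage of the reference inhibitor's shift, reaches about 5.3%, limit read from the data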;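 note: 0% = Tm of DMSO wells and 100% = Tm with sodium orthovanadate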
* hit, by the source's call.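 Rule for the calls, unless noted: active = inhibition of at least 30% at 20 µM; inactive = the rest.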

For CC1CCN(c2ccc3nnc(CCC(=O)N4CCN(c5ccc(F)cc5)CC4)n3n2)CC1 the results were SUMO1 PPI mod -1, LMPTP inh -1, STEP inh 2 and Scp-1 inhibitor -4.
Cc1ccc(S(=O)(=O)N2CCOCC2)cc1C(=O)NC1CCSc2ccccc21 (stereo not given) was read as SUMO1 PPI mod -2, LMPTP inh -2, STEP inh -2 and Scp-1 inhibitor 1.
Screening O=C(Nc1ccc(F)cc1)C1CCCN1S(=O)(=O)c1ccc(Br)cc1 (stereo not given) returned SUMO1 PPI mod 3, LMPTP inh -2, Pemphigus Ab inh 113, STEP inh -2 and Scp-1 inhibitor -4.
Screening COc1ccc(NS(=O)(=O)c2ccc3oc(SC)nc3c2)cc1 returned SUMO1 PPI mod 0, LMPTP inh 1, Pemphigus Ab inh 107, STEP inh 5 and Scp-1 inhibitor -10.
For COC(=O)c1ccccc1NC(=O)c1noc2c1CCC2 the results were SUMO1 PPI mod 2, LMPTP inh 8, Pemphigus Ab inh 109, STEP inh 13, Scp-1 inhibitor 70*, Scp-1 conf 65*, MG interference -15 and Scp-1 Tm shift 4.
For C=C(C)C(=O)Nc1cccc(C2=NOC3(C2)C[C@@H](C(N)=O)N(C(=O)c2cc([N+](=O)[O-])cc([N+](=O)[O-])c2C)C3)c1 (stereo not given in full) the results were SUMO1 PPI mod 46*, LMPTP inh 1, Pemphigus Ab inh 99, STEP inh 1, Scp-1 inhibitor 70*, Scp-1 conf 64*, MG interference -6 and Scp-1 Tm shift 4.
CC1(C)CC(NNCCC#N)=CC(=[N+]2CCCC2)C1 was read as SUMO1 PPI mod -2, LMPTP inh 0, Pemphigus Ab inh 108, STEP inh -5 and Scp-1 inhibitor -7.
O=C(C1=C[C@H](c2csc3ccccc23)C[C@H](OCc2ccc(CO)cc2)O1)N1CCN(Cc2ccc3c(c2)OCO3)CC1 was read as SUMO1 PPI mod 4, LMPTP inh 10, Pemphigus Ab inh 106, STEP inh 1 and Scp-1 inhibitor -1.
Screening C[C@H](CO)N1C[C@H](C)[C@@H](CN(C)S(=O)(=O)c2ccccc2)Oc2ccc(NC(=O)C3CC3)cc2C1=O returned SUMO1 PPI mod -4, LMPTP inh -2, Pemphigus Ab inh 105, STEP inh 1, Scp-1 inhibitor 62*, Scp-1 conf 0 and MG interference -19.
Screening Cc1ccc(C(=O)NCC(=O)OCC(=O)NCC(F)(F)F)cc1 returned SUMO1 PPI mod -1, LMPTP inh -1, Pemphigus Ab inh 96, STEP inh 4 and Scp-1 inhibitor -4.
CC(=O)Nc1cc(=O)c2cccnc2[nH]1 was read as SUMO1 PPI mod 31, LMPTP inh 64*, Pemphigus Ab inh 73*, STEP inh 10, Scp-1 inhibitor 82*, Scp-1 conf 61*, MG interference -5 and Scp-1 Tm shift 2.
`CCc1nnc(NC(=O)C2(C)COC(c3ccccc3)OC2)s1` (stereo not given) gave SUMO1 PPI mod 0, LMPTP inh -1, Pemphigus Ab inh 96, STEP inh 0, Scp-1 inhibitor 55*, Scp-1 conf -5 and MG interference -4.
Screening CCOc1ccccc1-c1nc2c(s1)CCc1onc(-c3ccc(OC)cc3)c1-2 returned SUMO1 PPI mod 9, LMPTP inh 3, Pemphigus Ab inh 101, STEP inh 0, Scp-1 inhibitor 81*, Scp-1 conf -21 and MG interference -24.
CC(C)C(C)NC(=O)CN1C(=O)NC(c2ccccc2)(c2ccccc2)C1=O (stereo not given) was read as SUMO1 PPI mod 0, LMPTP inh 0, STEP inh -5 and Scp-1 inhibitor -4.
`CC(C)=CCN1CCN(Cc2nc(C(C)C)cs2)CC1CCO` (stereo not given) gave SUMO1 PPI mod -7, LMPTP inh -1, Pemphigus Ab inh 104, STEP inh 0 and Scp-1 inhibitor 5.
CCOC(=O)C1=C(C(=O)OCC)N(CC)CCC1=O was read as SUMO1 PPI mod -2, LMPTP inh -2, Pemphigus Ab inh 104, STEP inh 2 and Scp-1 inhibitor 4.
`O=C1COc2ccc(C(=O)COC(=O)/C=C/c3ccco3)cc2N1` gave SUMO1 PPI mod -13, LMPTP inh 16, Pemphigus Ab inh 94, STEP inh 8, Scp-1 inhibitor 59*, Scp-1 conf 57*, MG interference -10 and Scp-1 Tm shift -14.
Cc1ccc(-n2c(C)cc(/C=N/NC(=O)CC3(C)OCCO3)c2C)c(C)c1 was read as SUMO1 PPI mod 1, LMPTP inh 1, Pemphigus Ab inh 91, STEP inh -1 and Scp-1 inhibitor -4.
Screening CCCc1nc2oc3ccccc3c(=O)c2c(=O)n1-c1ccc(C)cc1 returned SUMO1 PPI mod 6, LMPTP inh -2, Pemphigus Ab inh 106, STEP inh 2 and Scp-1 inhibitor -8.
O=C(NCc1ccccc1)C1CCC(=O)N(CC2CCCCC2)C1 (stereo not given) was read as SUMO1 PPI mod -5, LMPTP inh -1, Pemphigus Ab inh 99, STEP inh 1 and Scp-1 inhibitor -5.
NC(=O)C[n+]1cccc2ccccc21 was read as SUMO1 PPI mod -21, LMPTP inh 0, Pemphigus Ab inh 101, STEP inh -5, Scp-1 inhibitor 99*, Scp-1 conf -7 and MG interference -12.
`Cc1ccc(C)c(S(=O)(=O)N2CCN(C(=O)Cn3c(C(F)(F)F)nc4ccccc43)CC2)c1` gave SUMO1 PPI mod 1, LMPTP inh 1, Pemphigus Ab inh 106, STEP inh 0 and Scp-1 inhibitor -8.
`O=C(CCC(=O)N1CCN(c2ccccc2F)CC1)N1CCN(c2ccc(F)cc2)CC1` gave SUMO1 PPI mod 1, LMPTP inh 1, Pemphigus Ab inh 115, STEP inh -1 and Scp-1 inhibitor -14.

Screening results (PubChem BioAssay)
